Laboratory results as given in ChEMBL document CHEMBL1123665, “Substituted (aryloxy)alkanoic acids as antagonists of slow-reacting substance of anaphylaxis” (J Med Chem, 1987).
Active and inactive are the calls of the source. No cut-off for these calls is given here.

Tests used:
[1] = test system: Cavia porcellus; assay: In vivo inhibition of leukotriene-induced bronchoconstriction in guinea pigs, was determined, by administering compound by aerosol route; type: functional, organism-based
Summary of the method: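 Urethane-anesthetized male guinea pigs were given propranolol 0.1 mg/kg i.v. 5 min before aerosol. Spontaneously breathing animals inhaled an NaOH-neutralized aqueous drug solution (varied % w/v) or distilled water for 5 min from an ultrasonic nebulizer, then were challenged with i.v. LTE. Tracheal pressure change was compared across 3 control and 5 treated animals. IC50 came from log concentration–response regression over ≥3 concentrations in the 10–90% range.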

[2] = biological target: Cysteinyl leukotriene receptor (Cavia porcellus); assay: In vitro inhibition of SRS-A-induced contractions in guinea pig ileum
[3] = test system: Cavia porcellus; assay: In vivo inhibition of leukotriene-induced bronchoconstriction in guinea pigs, was determined, by administering 10 mg/kg of compound intravenously.; type: functional; details: route intravenous
Summary of the method: (§1)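 Male Hartley guinea pigs (400–600 g) were anesthetized with urethane 2 g/kg i.p. and given propranolol 0.1 mg/kg i.v. 5 min before challenge. After succinylcholine 1.2 mg/kg i.v., animals were ventilated at 40 breaths/min with 4.0 cm3 stroke volume. Drug (10 mg/kg) or vehicle went via jugular cannula 30 s before LTE 25 μg/kg i.v. Tracheal pressure change gave % inhibition (3 control, 5 treated).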

[4] = organism: Cavia porcellus; assay: Inhibitory potency against platelet activating factor (PAF) induced bronchoconstriction in guinea pigs.; type: functional, organism-based
Summary of the method: (§2)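 Anesthetized male guinea pigs were pretreated with propranolol 0.1 mg/kg i.v. and monitored by tracheal pressure. Maximally constrictory i.v. challenges were LTC 50 μg/kg, LTD 50 μg/kg, LTE 25 μg/kg, PAF 10 μg/kg and histamine 50 μg/kg. Dosing, group sizes and % inhibition calculation were otherwise as for the LTE protocol.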

[5] = organism: Cavia porcellus; assay: Inhibitory potency against leukotriene D4 (LTD) induced bronchoconstriction in guinea pigs.; type: functional, organism-based; summary of the method: as §2
[6] = organism: Cavia porcellus; assay: Inhibitory potency against leukotriene E4 (LTE) induced bronchoconstriction in guinea pigs.; type: functional, organism-based; summary of the method: as §2
[7] = test system: Cavia porcellus; assay: In vivo inhibition of leukotriene-induced bronchoconstriction in guinea pigs following 10 mg/kg i.v. administration.; type: functional; details: route intravenous; summary of the method: as §1
[8] = test system: Cavia porcellus; assay: In vivo inhibition of leukotriene-induced bronchoconstriction in guinea pigs, was determined, by administering compound by aerosol route, after 77 min; type: functional, organism-based
Summary of the method: (§3)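 Duration of aerosol protection was measured in anesthetized, propranolol-pretreated male guinea pigs. Each inhaled a 1% neutralized aqueous drug solution by ultrasonic nebulizer for 5 min. LTE i.v. challenge followed after 30 s or 5, 10, 30, 60 or 90 min. Tracheal pressure change gave % inhibition (3 control, 5 treated). Duration is the time at which inhibition fell to 40%.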

[9] = organism: Cavia porcellus; assay: Inhibitory potency against histamine induced bronchoconstriction in guinea pigs.; type: functional, organism-based; summary of the method: as §2
[10] = organism: Cavia porcellus; assay: Inhibitory potency against leukotriene C4 (LTC) induced bronchoconstriction in guinea pigs.; type: functional, organism-based; summary of the method: as §2
[11] = test system: Cavia porcellus; assay: In vivo inhibition of leukotriene-induced bronchoconstriction in guinea pigs, was determined, by administering compound by aerosol route, after 90 min; type: functional, organism-based; summary of the method: as §3
[12] = test system: Cavia porcellus; assay: In vivo inhibition of leukotriene-induced bronchoconstriction in guinea pigs, was determined, by administering compound by aerosol route, after 25 min; type: functional, organism-based; summary of the method: as §3
[13] = organism: Cavia porcellus; assay: In vitro inhibition of SRS-A-induced contractions in guinea pig ileum; type: functional
[14] = test system: Cavia porcellus; assay: In vivo inhibition of leukotriene-induced bronchoconstriction in guinea pigs, was determined, by administering compound by aerosol route, after 42 min; type: functional, organism-based; summary of the method: as §3
[15] = test system: Cavia porcellus; assay: In vivo inhibition of leukotriene-induced bronchoconstriction in guinea pigs, was determined, by administering compound by aerosol route, after 49 min; type: functional, organism-based; summary of the method: as §3
[16] = test system: Cavia porcellus; assay: In vivo inhibition of leukotriene-induced bronchoconstriction in guinea pigs, was determined, by administering 10 mg/kg of compound intravenously.;This compound caused bronchoconstriction; bc = Compound caused bronchoconstriction; type: functional, organism-based; design: dose 10 mg/kg; summary of the method: as §1
[17] = test system: Cavia porcellus; assay: In vivo inhibition of leukotriene-induced bronchoconstriction in guinea pigs, was determined, by administering compound by aerosol route, after 14 min; type: functional, organism-based; summary of the method: as §3
[18] = test system: Cavia porcellus; assay: In vivo inhibition of leukotriene-induced bronchoconstriction in guinea pigs, was determined, by administering compound by aerosol route, after 55 min; type: functional, organism-based; summary of the method: as §3
[19] = test system: Cavia porcellus; assay: In vivo inhibition of leukotriene-induced bronchoconstriction in guinea pigs, was determined, by administering compound by aerosol route, after 7 min; type: functional, organism-based; summary of the method: as §3
[20] = organism: Cavia porcellus; assay: Inhibitory potency against leukotriene C4 (LTC) induced bronchoconstriction in guinea pigs; type: functional, organism-based; summary of the method: as §2
[21] = organism: Cavia porcellus; assay: Inhibitory potency against leukotriene D4 (LTD) induced bronchoconstriction in guinea pigs; type: functional, organism-based; summary of the method: as §2
[22] = test system: Cavia porcellus; assay: In vivo inhibition of leukotriene-induced bronchoconstriction in guinea pigs, was determined, by administering compound by aerosol route, after 73 min; type: functional, organism-based; summary of the method: as §3
[23] = test system: Cavia porcellus; assay: In vivo inhibition of leukotriene-induced bronchoconstriction in guinea pigs, was determined, by administering compound by aerosol route, after 30 min; type: functional, organism-based; summary of the method: as §3
[24] = test system: Cavia porcellus; assay: In vivo inhibition of leukotriene-induced bronchoconstriction in guinea pigs, was determined, by administering compound by aerosol route, after 37 min; type: functional, organism-based; summary of the method: as §3
[25] = test system: Cavia porcellus; assay: In vivo inhibition of leukotriene-induced bronchoconstriction in guinea pigs, was determined, by administering compound by aerosol route, after 46 min; type: functional, organism-based; summary of the method: as §3
[26] = test system: Cavia porcellus; assay: In vivo inhibition of leukotriene-induced bronchoconstriction in guinea pigs, was determined, by administering compound by aerosol route, after 45 min; type: functional, organism-based; summary of the method: as §3
[27] = test system: Cavia porcellus; assay: In vivo inhibition of leukotriene-induced bronchoconstriction in guinea pigs, was determined, by administering compound by aerosol route, after 17 min; type: functional, organism-based; summary of the method: as §3
[28] = test system: Cavia porcellus; assay: In vivo inhibition of leukotriene-induced bronchoconstriction in guinea pigs, was determined, by administering compound by aerosol route, after 22 min; type: functional, organism-based; summary of the method: as §3
[29] = test system: Cavia porcellus; assay: In vivo inhibition of leukotriene-induced bronchoconstriction in guinea pigs, was determined, by administering compound by aerosol route, after 15 min; type: functional, organism-based; summary of the method: as §3
[30] = test system: Cavia porcellus; assay: In vivo inhibition of leukotriene-induced bronchoconstriction in guinea pigs, was determined, by administering compound by aerosol route, after 9 min; type: functional, organism-based; summary of the method: as §3

Structure (SMILES) | IC50 [2] | IC50 [4] | IC50 [6] | inhibition in vivo at 10 mg/kg [7] | IC50 [9] | also measured
CCCc1c(OCCCOc2ccc3ccc(OCCCC(=O)O)cc3c2)ccc(C(C)=O)c1O | 5000 nM |  |  |  |  | IC50 [1]: 1 % conc; inhibition in vivo at 10 mg/kg [3]: 75%
CCCc1c(OCC(O)COc2ccc3c(=O)cc(C(=O)O)oc3c2CCC)ccc(C(C)=O)c1O (configuration not stated) [FPL-55712] |  | > 1 % conc | 0.79 % conc | 98% | > 1 % conc | IC50 [5]: 0.5 % conc; IC50 [8]: 0.79 % conc; IC50 [10]: > 3 % conc
CCCc1c(OCCCOc2c(C(C)=O)ccc(OCC(=O)O)c2CCC)ccc(C(C)=O)c1O | 2000 nM |  |  | 95% |  | IC50 [11]: 0.07 % conc
CCCc1c(OCCCOc2ccc3ccc(OCC(=O)O)cc3c2C(C)=O)ccc(C(C)=O)c1O | 200 nM | > 1 % conc | 0.02 % conc | 90% | > 1 % conc | IC50 [12]: 0.02 % conc; IC50 [5]: 0.32 % conc; IC50 [10]: 0.22 % conc
CCCc1c(OCCOCCOCCOc2c(C(C)=O)ccc(OCC(=O)O)c2CCC)ccc(C(C)=O)c1O |  | > 1 % conc | 0.04 % conc | 85% | 0.8 % conc | IC50 [13]: 1000 nM; IC50 [5]: 0.19 % conc; IC50 [14]: 0.04 % conc; IC50 [10]: 0.36 % conc
CCCc1c(OCCCOc2ccc3ccc(OCC(=O)O)cc3c2)ccc(C(C)=O)c1O | 300 nM |  |  |  |  | IC50 [15]: 0.46 % conc; inhibition [16]: inactive
CCCc1c(OCCOCCOCCOc2c(C(C)=O)ccc(OCCCC(=O)O)c2CCC)ccc(C(C)=O)c1O |  |  |  | 57% |  | IC50 [13]: 500 nM; IC50 [1]: 1 % conc
CCCc1c(OCCOCCOc2c(C(C)=O)ccc(OCC(=O)O)c2CCC)ccc(C(C)=O)c1O | 200 nM |  |  | 86% |  | IC50 [17]: 0.02 % conc
CCCc1c(OCCOCCOc2c(C(C)=O)ccc(OCCCCCC(=O)O)c2CCC)ccc(C(C)=O)c1O | 200 nM |  |  | 91% |  | IC50 [1]: 1 % conc
CCCc1c(OCCCOc2c(C(C)=O)ccc(OCCCCCC(=O)O)c2CCC)ccc(C(C)=O)c1O | 1000 nM |  |  | 91% |  | IC50 [18]: 0.02 % conc
CCCc1c(OCCCCCOc2ccc3ccc(OCC(=O)O)cc3c2C(C)=O)ccc(C(C)=O)c1O | 200 nM |  |  | 60% |  | IC50 [19]: 0.14 % conc
CCCc1c(OCCOCCOCCOCCOc2c(C(C)=O)ccc(OCC(=O)O)c2CCC)ccc(C(C)=O)c1O |  | > 1 % conc | 0.04 % conc | 90% | 0.8 % conc | IC50 [13]: 300 nM; IC50 [20]: 1.3 % conc; IC50 [21]: 0.18 % conc; IC50 [22]: 0.04 % conc
CCCc1c(OCCCOCCCOc2c(C(C)=O)ccc(OCC(=O)O)c2CCC)ccc(C(C)=O)c1O | 400 nM |  |  | 91% |  | IC50 [23]: 0.1 % conc
CCCc1c(OCCCOCCCOc2c(C(C)=O)ccc(OCCCC(=O)O)c2CCC)ccc(C(C)=O)c1O | 200 nM | 1 % conc | 0.01 % conc | 93% | > 1 % conc | IC50 [5]: 0.19 % conc; IC50 [24]: 0.01 % conc; IC50 [10]: 0.15 % conc
CCCc1c(OCCCCCOc2c(C(C)=O)ccc(OCCCC(=O)O)c2CCC)ccc(C(C)=O)c1O | 1000 nM | > 1 % conc | 0.01 % conc | 92% | 0.9 % conc | IC50 [25]: 0.01 % conc; IC50 [5]: 0.57 % conc; IC50 [10]: 0.16 % conc
CCCc1c(OCCCCOCCCCOc2c(C(C)=O)ccc(OCC(=O)O)c2CCC)ccc(C(C)=O)c1O | 500 nM |  |  | 54% |  | IC50 [26]: 0.1 % conc
CCCc1c(OCCOCCOc2c(C(C)=O)ccc(OCCCC(=O)O)c2CCC)ccc(C(C)=O)c1O | 100 nM |  |  | 91% |  | IC50 [27]: 0.22 % conc
CCCc1c(OCCCOc2c(C(C)=O)ccc(OCCCC(=O)O)c2CCC)ccc(C(C)=O)c1O | 200 nM |  |  | 97% |  | IC50 [28]: 0.18 % conc
CCCc1c(OCCCCCOc2c(C(C)=O)ccc(OCC(=O)O)c2CCC)ccc(C(C)=O)c1O | 100 nM | 1 % conc | 0.02 % conc | 73% | > 1 % conc | IC50 [5]: 0.13 % conc; IC50 [18]: 0.02 % conc; IC50 [10]: 0.11 % conc
CCCc1c(OCCCOc2cccc(OCC(=O)O)c2)ccc(C(C)=O)c1O | 500 nM |  |  | 64% |  | IC50 [29]: 0.07 % conc
CCCc1c(OCCCOc2ccc3ccc(OCCCC(=O)O)cc3c2C(C)=O)ccc(C(C)=O)c1O | 80 nM |  |  | 93% |  | IC50 [30]: 0.61 % conc
